Reference: ChEMBL document CHEMBL1146071, “2,4-diaminopyrimidine derivatives as potent growth hormone secretagogue receptor antagonists” (J Med Chem, 2006)
Activity calls are given as the source filed them. The rule behind the calls is not given here.

What was measured:
Rattus norvegicus [1] = experiment: Reduction in cumulative food intake in fasted Sprague-Dawley rat at 10 mg/kg, ip after 24 hrs; format: functional, organism-based; set-up: dose 10 mg/kg
Method in brief: (§1)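 Single ip dose of 10 or 30 mg/kg to free-fed or 16 h (overnight) fasted Sprague-Dawley rats. Cumulative food intake recorded at 1 and 24 h after dosing. n = 10/group, mean ± SEM; ANOVA with post hoc Dunnett.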

[2] = Plasma concentration in Sprague-Dawley rat at 5 mg/kg after 8 hrs; format: ADME, organism-based; set-up: dose 5 mg/kg
Method in brief: (§2)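 Rats dosed at 5 mg/kg: iv for AUC (µg·h/mL), clearance (L/h·kg) and Cmax (µg/mL); oral for bioavailability unless stated otherwise. Brain (µg/g) and plasma levels taken at 1 and 8 h. Mean of n = 3.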

[3] = biological target: T1, Growth hormone secretagogue receptor type 1 (Homo sapiens, UniProt Q92847); experiment: Displacement of [125I]ghrelin from human GHS receptor expressed in CHOK cells; format: cell-based
Method in brief: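 Membranes from CHO-K cells expressing human ghrelin receptor, prepared by sonication and a 60000g spin. Filtered onto PEI-soaked GF/C, washed cold, scintillation counted; percent inhibition, sigmoidal fit for IC50.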

[4] = Concentration in Sprague-Dawley rat brain at 30 mg/kg, ip after 8 hrs; format: ADME, organism-based; set-up: dose 30 mg/kg, route intraperitoneal; conditions: read-out: Ct
Method in brief: (§3)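 Rats given 30 mg/kg ip. Brain (µg/g) and plasma levels measured at 1 and 8 h after dosing.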

[5] = Inhibition of histamine receptor
[6] = biological target: Melanin-concentrating hormone receptor (Homo sapiens, UniProt Q969V1+Q99705); experiment: Activity against MCH receptor in an intracellular calcium flux assay; format: functional, cell-based
[7] = Inhibition of adrenergic receptor
Dopamine receptor = experiment: Inhibition of dopaminergic receptor; format: protein assay
Rattus norvegicus [8] = experiment: Reduction in cumulative food intake in free-fed Sprague-Dawley rat at 10 mg/kg, ip after 1 hr; format: functional, organism-based; set-up: dose 10 mg/kg; method in brief: as §1
[9] = biological target: T2, 5-hydroxytryptamine receptor 2C (Homo sapiens, UniProt P28335); experiment: Inhibition of 5HT2C receptor
T2 sequence (P28335 whole entry): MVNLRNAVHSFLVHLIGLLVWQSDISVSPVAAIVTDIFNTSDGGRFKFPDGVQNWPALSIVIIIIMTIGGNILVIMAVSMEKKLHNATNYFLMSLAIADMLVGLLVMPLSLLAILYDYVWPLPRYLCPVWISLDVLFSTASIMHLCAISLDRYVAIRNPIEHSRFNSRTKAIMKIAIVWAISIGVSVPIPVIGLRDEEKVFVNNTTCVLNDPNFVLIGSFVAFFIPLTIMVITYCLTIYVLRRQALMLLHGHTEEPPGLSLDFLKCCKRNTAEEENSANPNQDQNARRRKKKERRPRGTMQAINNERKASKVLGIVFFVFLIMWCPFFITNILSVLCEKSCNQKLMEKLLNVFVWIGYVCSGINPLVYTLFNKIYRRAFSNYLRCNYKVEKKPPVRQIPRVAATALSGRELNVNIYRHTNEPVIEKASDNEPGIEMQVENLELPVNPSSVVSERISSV

[10] = Cmax in Sprague-Dawley rat at 5 mg/kg, iv; format: ADME, organism-based; set-up: dose 5 mg/kg, route intravenous; conditions: in vivo; method in brief: as §2
[11] = Oral bioavailability in Sprague-Dawley rat at 5 mg/kg; format: ADME, organism-based; conditions: in vivo; method in brief: as §2
Rattus norvegicus [12] = experiment: Reduction in cumulative food intake in free-fed Sprague-Dawley rat at 30 mg/kg, ip after 1 hr; format: functional, organism-based; set-up: dose 30 mg/kg; method in brief: as §1
[13] = Plasma concentration in Sprague-Dawley rat at 30 mg/kg, ip after 8 hrs; format: ADME, organism-based; set-up: dose 30 mg/kg, route intraperitoneal; method in brief: as §3
[14] = biological target: Cannabinoid receptor 1 (Homo sapiens) (UniProt P21554); experiment: Inhibition of CB1 receptor at 10 uM
Rattus norvegicus [15] = experiment: Reduction in cumulative food intake in fasted Sprague-Dawley rat at 30 mg/kg, ip after 24 hrs; format: functional; set-up: scale not given: the % may be the effect or the level left; conditions: route intraperitoneal; method in brief: as §1
[16] = Plasma clearance in Sprague-Dawley rat at 5 mg/kg, iv
[17] = Concentration in Sprague-Dawley rat brain at 5 mg/kg after 8 hrs; format: ADME, organism-based; set-up: dose 5 mg/kg; conditions: read-out: Ct; method in brief: as §2
[18] = biological target: T1, Growth hormone secretagogue receptor type 1; experiment: Antagonist activity at human GHS receptor by inhibition of ghrelin-induced intracellular calcium flux in CHOK cells; format: functional, cell-based
Method in brief: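 CHO-K cells stably expressing human GHS-R, grown in Ultra-CHO medium with 1% dialyzed FCS and 400 µg/mL G418, plated to confluency overnight. Loaded with Fluo-4 AM plus probenecid for 1-3 h in the dark at RT, then washed. On FLIPR (ex 488/em 520 nm), compound added first and read 3 min, then ghrelin added and read another 3 min. Duplicate or triplicate wells; sigmoidal fit for IC50.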

Rattus norvegicus [19] = experiment: AUC in Sprague-Dawley rat at 5 mg/kg, iv; format: ADME, organism-based, Plasma; set-up: dose 5 mg/kg, route intravenous; conditions: in vivo; method in brief: as §2
[20] = Half life in Sprague-Dawley rat at 5 mg/kg, ip; format: ADME, organism-based; set-up: dose 5 mg/kg, route intraperitoneal; conditions: in vivo
Rattus norvegicus [21] = experiment: AUC in Sprague-Dawley rat at 5 mg/kg, ip; format: ADME, organism-based, Plasma; set-up: dose 5 mg/kg, route intraperitoneal; conditions: in vivo
Rattus norvegicus [22] = experiment: Reduction in cumulative food intake in free-fed Sprague-Dawley rat at 30 mg/kg, ip after 24 hrs; format: functional; set-up: scale not given: the % may be the effect or the level left; conditions: route intraperitoneal; method in brief: as §1
Rattus norvegicus [23] = experiment: Decrease in body weight in Sprague-Dawley rat at 30 mg/kg, ip after 24 hrs; format: functional, organism-based; set-up: dose 30 mg/kg
Method in brief: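 Free-fed Sprague-Dawley rats given a single ip dose (10 or 30 mg/kg); body weight taken 24 h after dosing. n = 10/group, mean ± SEM; ANOVA with post hoc Dunnett.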

[24] = Concentration in Sprague-Dawley rat brain at 5 mg/kg after 1 hr; format: ADME, organism-based; set-up: dose 5 mg/kg; conditions: read-out: Ct; method in brief: as §2
[25] = biological target: Nociceptin/orphanin FQ receptor, ORL1 (Homo sapiens) (UniProt P41146); experiment: Inhibition of opioid like-1 receptor
Rattus norvegicus [26] = experiment: Reduction in cumulative food intake in free-fed Sprague-Dawley rat at 10 mg/kg, ip after 24 hrs; format: functional, organism-based; set-up: dose 10 mg/kg; method in brief: as §1
[27] = Cmax in Sprague-Dawley rat at 5 mg/kg, ip; format: ADME, organism-based; set-up: dose 5 mg/kg, route intraperitoneal; conditions: in vivo
[28] = Plasma concentration in Sprague-Dawley rat at 5 mg/kg after 1 hr; format: ADME, organism-based; set-up: dose 5 mg/kg; method in brief: as §2
[29] = Concentration in Sprague-Dawley rat brain at 30 mg/kg, ip after 1 hr; format: ADME, organism-based; set-up: dose 30 mg/kg, route intraperitoneal; conditions: read-out: Ct; method in brief: as §3
Rattus norvegicus [30] = experiment: Bioavailability in Sprague-Dawley rat at 5 mg/kg, ip; format: ADME, organism-based; conditions: in vivo
[31] = Plasma concentration in Sprague-Dawley rat at 30 mg/kg, ip after 1 hr; format: ADME, organism-based; set-up: dose 30 mg/kg, route intraperitoneal; method in brief: as §3
[32] = biological target: Muscarinic acetylcholine receptor; experiment: Inhibition of muscarinic receptor; format: protein assay

T1 sequence (Q92847 whole entry): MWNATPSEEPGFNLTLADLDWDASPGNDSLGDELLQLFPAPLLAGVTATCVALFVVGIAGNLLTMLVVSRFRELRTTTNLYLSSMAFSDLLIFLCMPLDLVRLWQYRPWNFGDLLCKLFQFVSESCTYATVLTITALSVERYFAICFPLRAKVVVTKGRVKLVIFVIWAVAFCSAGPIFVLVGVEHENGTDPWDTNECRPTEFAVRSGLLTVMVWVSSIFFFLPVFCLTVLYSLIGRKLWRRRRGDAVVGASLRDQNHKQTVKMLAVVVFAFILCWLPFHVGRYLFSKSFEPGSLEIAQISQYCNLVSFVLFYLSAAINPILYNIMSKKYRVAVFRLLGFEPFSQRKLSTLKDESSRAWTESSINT
Sequence of Cannabinoid receptor 1 (Homo sapiens) (P21554 whole entry): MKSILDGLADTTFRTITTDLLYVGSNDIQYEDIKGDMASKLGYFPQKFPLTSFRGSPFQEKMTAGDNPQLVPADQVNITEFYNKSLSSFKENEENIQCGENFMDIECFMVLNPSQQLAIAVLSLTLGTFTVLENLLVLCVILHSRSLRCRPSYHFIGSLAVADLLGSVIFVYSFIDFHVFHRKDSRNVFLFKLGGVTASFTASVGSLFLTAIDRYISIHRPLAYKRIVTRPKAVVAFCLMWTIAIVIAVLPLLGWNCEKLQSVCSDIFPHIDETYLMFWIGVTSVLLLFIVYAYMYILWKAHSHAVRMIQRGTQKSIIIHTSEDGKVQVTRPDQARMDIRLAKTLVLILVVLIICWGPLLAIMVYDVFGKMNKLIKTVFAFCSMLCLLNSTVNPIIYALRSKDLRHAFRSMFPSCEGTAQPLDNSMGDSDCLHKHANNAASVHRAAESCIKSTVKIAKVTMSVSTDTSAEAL
Sequence of Nociceptin/orphanin FQ receptor, ORL1 (Homo sapiens) (P41146 whole entry, looked up): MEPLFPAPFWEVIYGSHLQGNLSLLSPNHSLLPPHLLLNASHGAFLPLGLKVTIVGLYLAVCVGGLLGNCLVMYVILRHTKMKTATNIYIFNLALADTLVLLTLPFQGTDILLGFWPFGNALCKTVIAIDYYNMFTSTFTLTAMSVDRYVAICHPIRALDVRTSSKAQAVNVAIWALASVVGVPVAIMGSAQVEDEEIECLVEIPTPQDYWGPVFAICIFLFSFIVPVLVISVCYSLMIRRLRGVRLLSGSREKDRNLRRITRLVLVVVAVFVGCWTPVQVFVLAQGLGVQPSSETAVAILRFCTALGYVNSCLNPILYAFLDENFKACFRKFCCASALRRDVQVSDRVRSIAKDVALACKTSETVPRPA

What does the source list for `Nc1nc(N)c(-c2ccc(NCc3ccc(Cl)cc3)cc2)c(COCc2ccccc2)n1`?
Activity (Rattus norvegicus [1]): Dose-dependent effect; concentration at 8 h [2]: 30 ng/mL; IC50 [3]: 0.019 µM; concentration at 8 h [4]: 140 ng/g; IC50 [5]: > 33 µM; IC50 [6]: > 10 µM; IC50 [7]: > 33 µM; IC50 (Dopamine receptor): > 33 µM; Activity (Rattus norvegicus [8]): Dose-dependent effect; IC50 [9]: > 33 µM; Cmax [10]: 54 ng/mL; bioavailability [11]: 5.5%; Activity (Rattus norvegicus [12]): Dose-dependent effect; concentration at 8 h [13]: 190 ng/mL; inhibition [14]: -1%; Activity (Rattus norvegicus [15]): 24%; clearance [16]: 36.7 mL/min/kg; concentration at 8 h [17]: 50 ng/g; IC50 [18]: 0.18 µM; AUC (Rattus norvegicus [19]): 120 ng·h/mL; half-life [20]: 3.9 h; AUC (Rattus norvegicus [21]): 1140 ng·h/mL; Activity (Rattus norvegicus [22]): 29%; Activity (Rattus norvegicus [23]): Active; concentration at 1 h [24]: 1070 ng/g; IC50 [25]: > 33 µM; Activity (Rattus norvegicus [26]): Dose-dependent effect; Cmax [27]: 260 ng/mL; concentration at 1 h [28]: 350 ng/mL; concentration at 1 h [29]: 330 ng/g; F (Rattus norvegicus [30]): 68%; concentration at 1 h [31]: 500 ng/mL; IC50 [32]: > 5.5 µM
